Data from ChEMBL document CHEMBL3414486, “Synthesis of heterocycle-modified betulinic acid derivatives as antitumor agents” (Eur J Med Chem, 2015).

What was measured:
[1] = Cytotoxicity against human HCT116 cells assessed as growth inhibition after 96 hrs by SRB assay; format: functional, cell-based; conditions: HCT-116, 96 h
Summary of the method: (§1)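 SRB viability assay. Cells are seeded for 24 h, then exposed for 96 h to a concentration series from 20 mM DMSO stocks, with a DMSO control. Cells are fixed in 50% TCA (2 h, 4 °C), stained with 0.4% SRB for 10 min and washed with 1% acetic acid. Bound dye is dissolved in 10 mM Tris base and read at 515 nm. IC50 is averaged from at least 3 independent experiments. SI is IC50 in HAF divided by IC50 in the cancer line.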

HT-29 [2] = test: Cytotoxicity against human HT-29 cells assessed as growth inhibition after 96 hrs by SRB assay; format: functional, cell-based; conditions: HT-29, 96 h; summary of the method: as §1
[3] = Cytotoxicity against human PC3 cells assessed as growth inhibition after 96 hrs by SRB assay; format: functional, cell-based; conditions: PC-3, 96 h; summary of the method: as §1
DU-145 [4] = test: Cytotoxicity against human DU145 cells assessed as growth inhibition after 96 hrs by SRB assay; format: functional, cell-based; conditions: DU-145, 96 h; summary of the method: as §1
MDA-MB-231 = test: Cytotoxicity against human MDA-MB-231 cells assessed as growth inhibition after 96 hrs by SRB assay; format: functional, cell-based; conditions: MDA-MB-231, 96 h; summary of the method: as §1
4T1 [5] = test: Cytotoxicity against mouse 4T1 cells assessed as growth inhibition after 96 hrs by SRB assay; format: functional, cell-based; conditions: 4T1, 96 h; summary of the method: as §1
T47D [6] = test: Cytotoxicity against human T47D cells assessed as growth inhibition after 96 hrs by SRB assay; format: functional, cell-based; summary of the method: as §1
MCF7 [7] = test: Cytotoxicity against human MCF7 cells assessed as growth inhibition after 96 hrs by SRB assay; format: functional, cell-based; conditions: MCF7, 96 h; summary of the method: as §1
[8] = Cytotoxicity against human MCF7/ADR cells assessed as growth inhibition after 96 hrs by SRB assay; format: functional, cell-based; conditions: NCI/ADR-RES; summary of the method: as §1
[9] = Cytotoxicity against HAF assessed as growth inhibition after 96 hrs by SRB assay; conditions: Homo sapiens; summary of the method: as §1
NCI/ADR-RES = test: Selectivity index, ratio of IC50 for HAF to IC50 for human MCF7/ADR cells; summary of the method: as §1
HT-29 [10] = test: Selectivity index, ratio of IC50 for HAF to IC50 for human HT-29 cells; summary of the method: as §1
PC-3 = test: Selectivity index, ratio of IC50 for HAF to IC50 for human PC3 cells; summary of the method: as §1
DU-145 [11] = test: Selectivity index, ratio of IC50 for HAF to IC50 for human DU145 cells; summary of the method: as §1
[12] = Selectivity index, ratio of IC50 for HAF to IC50 for human MDA-MB-231 cells; summary of the method: as §1
4T1 [13] = test: Selectivity index, ratio of IC50 for HAF to IC50 for mouse 4T1 cells; summary of the method: as §1
T47D [14] = test: Selectivity index, ratio of IC50 for HAF to IC50 for human T47D cells; summary of the method: as §1
MCF7 [15] = test: Selectivity index, ratio of IC50 for HAF to IC50 for human MCF7 cells; summary of the method: as §1
HCT-116 = test: Selectivity index, ratio of IC50 for HAF to IC50 for human HCT116 cells; summary of the method: as §1

Structure (SMILES) | IC50 [1] [µM] | IC50 (HT-29 [2]) [µM] | IC50 [3] [µM] | IC50 (DU-145 [4]) [µM] | IC50 (MDA-MB-231) [µM] | IC50 (4T1 [5]) [µM] | IC50 (T47D [6]) [µM] | IC50 (MCF7 [7]) [µM] | IC50 [8] [µM] | IC50 [9] [µM] | Ratio IC50 (NCI/ADR-RES) | Ratio IC50 (HT-29 [10]) | Ratio IC50 (PC-3) | Ratio IC50 (DU-145 [11]) | Ratio IC50 [12] | Ratio IC50 (4T1 [13]) | Ratio IC50 (T47D [14]) | Ratio IC50 (MCF7 [15]) | Ratio IC50 (HCT-116)
C=C(C)[C@@H]1CC[C@]2(C(=O)O)CC[C@]3(C)[C@H](CC[C@@H]4[C@@]5(C)CC[C@H](NC(=O)CCC6CCNCC6)C(C)(C)[C@@H]5CC[C@]43C)[C@@H]12 | 6.86 | 2.39 | 3.42 | 4.39 | 3.27 | 2.99 | 2.59 | 2.9 | 4.42 | 6.89 | 1.6 | 2.9 | 2 | 1.6 | 2.1 | 2.3 | 2.7 | 2.4 | 1
C=C(C)[C@@H]1CC[C@]2(C(=O)O)CC[C@]3(C)[C@H](CC[C@@H]4[C@@]5(C)CC[C@H](NC(=O)c6cnc(C)cn6)C(C)(C)[C@@H]5CC[C@]43C)[C@@H]12 | > 25 | > 25 | > 25 | > 25 | > 25 | > 25 | > 25 | > 25 | – | – | – | – | – | – | – | – | – | – | –
C=C(C)[C@@H]1CC[C@]2(C(=O)O)CC[C@]3(C)[C@H](CC[C@@H]4[C@@]5(C)CC[C@H](OC(=O)C6CCNCC6)C(C)(C)[C@@H]5CC[C@]43C)[C@@H]12 | 1.4 | 1.32 | 2.18 | 2.69 | 1.6 | 3.74 | 3.05 | 2.41 | 0.59 | 5.7 | 9.7 | 4.3 | 2.6 | 2.1 | 3.6 | 1.5 | 1.9 | 2.4 | 4.1
C=C(C)[C@@H]1CC[C@]2(C(=O)O)CC[C@]3(C)[C@H](CC[C@@H]4[C@@]5(C)CC[C@H](NC(=O)c6cccnc6)C(C)(C)[C@@H]5CC[C@]43C)[C@@H]12 | > 25 | > 25 | > 25 | > 25 | > 25 | > 25 | > 25 | > 25 | – | – | – | – | – | – | – | – | – | – | –
C=C(C)[C@@H]1CC[C@]2(C(=O)O)CC[C@]3(C)[C@H](CC[C@@H]4[C@@]5(C)CC[C@H](NC(=O)CCCC6CCNCC6)C(C)(C)[C@@H]5CC[C@]43C)[C@@H]12 | 5.61 | 4.38 | 5.23 | 7.7 | 3.44 | 6.01 | 5.26 | 6.49 | 0.93 | 9.15 | 9.8 | 2.1 | 1.7 | 1.2 | 2.7 | 1.5 | 1.7 | 1.4 | 1.6
C=C(C)[C@@H]1CC[C@]2(C(=O)O)CC[C@]3(C)[C@H](CC[C@@H]4[C@@]5(C)CC[C@H](NC(=O)c6cnccn6)C(C)(C)[C@@H]5CC[C@]43C)[C@@H]12 | > 25 | > 25 | > 25 | > 25 | > 25 | > 25 | > 25 | > 25 | – | – | – | – | – | – | – | – | – | – | –
COc1cccc2c1C(=O)c1c(O)c3c(c(O)c1C2=O)C[C@@](O)(C(=O)CO)C[C@@H]3O[C@H]1C[C@H](N)[C@H](O)[C@H](C)O1 [DOXORUBICIN] | – | – | – | – | – | – | – | – | 9.26 | 0.016 | – | – | – | – | – | – | – | – | –
C=C(C)[C@@H]1CC[C@]2(C(=O)O)CC[C@]3(C)[C@H](CC[C@@H]4[C@@]5(C)CC[C@H](NC(=O)C6CCCCN6)C(C)(C)[C@@H]5CC[C@]43C)[C@@H]12 (some centres not stated) | 11.4 | 20.1 | > 25 | 7.31 | 10.6 | 7.87 | 6.49 | 4.81 | – | – | – | – | – | – | – | – | – | – | –
C=C(C)[C@@H]1CC[C@]2(C(=O)O)CC[C@]3(C)[C@H](CC[C@@H]4[C@@]5(C)CC[C@H](NC(=O)c6cccnc6Cl)C(C)(C)[C@@H]5CC[C@]43C)[C@@H]12 | > 25 | > 25 | > 25 | > 25 | > 25 | 16.1 | 17.7 | > 25 | – | – | – | – | – | – | – | – | – | – | –
C=C(C)[C@@H]1CC[C@]2(C(=O)O)CC[C@]3(C)[C@H](CC[C@@H]4[C@@]5(C)CC[C@H](NC(=O)CC6CCNCC6)C(C)(C)[C@@H]5CC[C@]43C)[C@@H]12 | 2.67 | 2.46 | 2.55 | 3.72 | 3.17 | 5.15 | 2.37 | 3.43 | 3 | 9.21 | 3.1 | 3.7 | 3.6 | 2.5 | 2.9 | 1.8 | 3.9 | 2.7 | 3.4
C=C(C)[C@@H]1CC[C@]2(C(=O)O)CC[C@]3(C)[C@H](CC[C@@H]4[C@@]5(C)CC[C@H](OC(=O)C6CCCNC6)C(C)(C)[C@@H]5CC[C@]43C)[C@@H]12 (some centres not stated) | 4.6 | 4.89 | 8.09 | 11.3 | 4.97 | 7.65 | 9.73 | 4.42 | 1.6 | 5.42 | 3.4 | 1.1 | 0.7 | 0.5 | 1.1 | 0.7 | 0.6 | 1.2 | 1.2
C=C(C)[C@@H]1CC[C@]2(C(=O)O)CC[C@]3(C)[C@H](CC[C@@H]4[C@@]5(C)CC[C@H](NC(=O)c6ccncc6)C(C)(C)[C@@H]5CC[C@]43C)[C@@H]12 | > 25 | > 25 | > 25 | > 25 | > 25 | > 25 | > 25 | > 25 | – | – | – | – | – | – | – | – | – | – | –
C=C(C)[C@@H]1CC[C@]2(C(=O)O)CC[C@]3(C)[C@H](CC[C@@H]4[C@@]5(C)CC[C@H](NC(=O)C6CCCNC6)C(C)(C)[C@@H]5CC[C@]43C)[C@@H]12 (some centres not stated) | 1.28 | 1.19 | 1.3 | 3.16 | 1.94 | 2.18 | 2.24 | 0.94 | 0.39 | 3.18 | 8.2 | 2.7 | 2.4 | 1 | 1.6 | 1.5 | 1.4 | 3.4 | 2.5
C=C(C)[C@@H]1CC[C@]2(C(=O)O)CC[C@]3(C)[C@H](CC[C@@H]4[C@@]5(C)CC[C@H](NC(=O)C6CCCN6)C(C)(C)[C@@H]5CC[C@]43C)[C@@H]12 (some centres not stated) | 17.5 | 18.8 | 20.3 | 11 | 12.8 | 8.03 | 11 | 15.2 | – | – | – | – | – | – | – | – | – | – | –
